Assay results as given in ChEMBL document CHEMBL4513216, “Probing the Open Global Health Chemical Diversity Library for Multistage-Active Starting Points for Next-Generation Antimalarials” (ACS Infect Dis, 2020).

Test: Toxicity liver stage against HepG2, at 10uM
Assay type: cell-based
Set-up: test concentration 10 uM, cell line HepG2-A16-CD81EGFP
Details: human, HepG2-A16-CD81EGFP cells; read-out: INHIBITION
Method in brief: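 Uninfected HepG2-A16-CD81EGFP cells, 3 × 10^3 per well, 1536-well, plated on prespotted compound at 10 μM final, parasite-free screening media added to match infected plates; puromycin 10 μM positive, DMSO 0.5% negative; run in parallel with 48 h PbLuc assay at 37 °C, 5% CO2; viability by CellTiter-Glo luminescence, normalized to controls.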

Structure (SMILES) | cytotoxicity at 10 µM
CC(=O)N1CCO[C@@H]2CN(S(=O)(=O)c3cccnc3)C[C@@H]2C1 | 3.02%
CN1CC(=O)N(C2CCCNC2)Cc2c(NC3CCC3)ncnc21 (stereo unspecified) | 3.96%
COc1ccc(C(=O)N2CCC(Nc3cccnn3)CC2)c(OC)c1 | 4.67%
Cc1noc(C2CCCN(CC(=O)N3CCNC(=O)C3)C2)n1 (stereo unspecified) | -13%
CC(C)N(C)C(=O)CN1CCCC(c2ccc(C(=O)O)cc2)C1 (stereo unspecified) | -7.74%
CCc1noc(CN(C)C(=O)c2ccnc(OC3CCC3)c2)n1 | 4.86%
O=C(c1cccc2cn[nH]c12)N1CCCC1c1noc(C2CC2)n1 (stereo unspecified) | -16.8%
Cn1cnc2c1CCN(Cc1csc(Cc3ccccc3)n1)C2 | -5.4%
Cc1cc(-c2ccnn2C)nc(C2CCN(S(C)(=O)=O)CC2)n1 | 0.425%
CN1CCC(NC(=O)Nc2cnn(-c3ccccc3Cl)c2)CC1 | -5.5%
Cc1ccc(CN2CCOC3(CCCN(c4cccc(F)c4)C3)C2)o1 (stereo unspecified) | -70%
COc1c(CNCc2ccc(Cn3ccnc3)cc2)c(C)nn1C | -25.1%
CCc1nnc(Nc2cccc(C3CCN(S(=O)(=O)N(C)C)CC3)n2)s1 | -16.2%
CCc1noc(CCCC(=O)Nc2cc(C(F)(F)F)c[nH]c2=O)n1 | -4.84%
CCn1cncc1C1CC(=O)Nc2c1c(C)nn2-c1ccc(C)cc1 (stereo unspecified) | -8.23%
NC(=O)CC1CCN(S(=O)(=O)N2CCCC2c2ccco2)CC1 (stereo unspecified) | 3.82%
O=c1[nH]ncc(NCCOc2ccc3c(c2)CCC3)c1Cl | 34.5%
COc1ccc(C(C(=O)O)N2CCC(O)(c3cccnc3)CC2)cc1Cl (stereo unspecified) | 4.57%
O=C(C1CCCC1)N1CCC(C(O)c2ccc(F)cc2)CC1 (stereo unspecified) | 8.54%
Cc1csc(N2CCN(C(=O)c3ccc(C)s3)CC2)n1 | -24.3%
O=C(O)C1c2nc[nH]c2CCN1Cc1ccccc1-c1ccccc1 (stereo unspecified) | -10.5%
COCCn1c(=O)n(C)c(=O)c2ccc(C3CCN(C(C)=O)CC3)nc21 | 4.89%
CCn1cnc(NC(=O)N2CCC(c3ccc(Cl)cc3)C2)n1 (stereo unspecified) | 0.0451%

Structure (SMILES) | cytotoxicity at 10 µM
CNc1ccnc(N2C[C@H]3CC[C@@H](C2)N(CCOC)C3=O)n1 | 7.64%
CS(=O)(=O)N1CC(=O)N(CCCc2ccccc2)CC(O)C1 (stereo unspecified) | -7.99%
Cc1ccc(-c2nc(CN3CCC(N4CCNC4=O)CC3)co2)cc1 | -7.73%
CNS(=O)(=O)c1cccc(C(C)NCc2cccc(OC)c2)c1 (stereo unspecified) | -12.3%
COCCN(CCOC)c1ncccc1Cl | 3.94%
Cc1nc(CNC(=O)c2ccc3c(c2)nc(N2CCOCC2)n3C)cs1 | -1.76%
Cc1ccoc1C(=O)N1CCn2cc(CN3CCCC3)nc2C1 | -79.6%
CN(CCC(O)c1ccccc1)Cc1nc(-c2ccccc2)no1 (stereo unspecified) | 7.86%
COc1ccc(N2CCN(Cc3nc(CSC)no3)C(C)C2=O)cc1 (stereo unspecified) | 3.28%
COc1cc(N2CC[C@@H]3O[C@@H](c4ccnc(C)n4)C[C@H]3C2)ncn1 | 23.1%
CC(CCc1ccccc1)NC(=O)CNCCCN1CCOCC1 (stereo unspecified) | -11.1%
CSCCC(=O)N[C@H]1CC[C@H](Nc2nccc(-c3ccncc3)n2)C1 | -0.664%
CCc1cc(CN2CCCCC2c2ccc(F)cc2)on1 (stereo unspecified) | -2.45%
NC1CCC(n2cc(C(=O)NC3CCc4ccccc4C3)nn2)CC1 (stereo unspecified) | -4.42%
COc1ccccc1C(C)(C)NC(=O)c1ccc(F)c(NC(C)=O)c1 | -142%
COc1cc(CNc2ccc(Cl)cc2)ccc1OCC(=O)O | 3.63%
COc1ncccc1NC(=O)N(Cc1ccco1)C1CC1 | 5.25%
CN1CCCC1CNC(=O)CCOc1ccc(Br)cc1 (stereo unspecified) | -16.9%
CCN(CC)CCNC(=O)C(C)OCC(F)(F)F (stereo unspecified) | 4.23%
CN1C(=O)CC(c2ccccc2)C12CCN(C(=O)c1ccc[nH]1)CC2 (stereo unspecified) | 7.52%
CCc1nc(C2CCCN(C(=O)c3cccc4cn[nH]c34)C2)no1 (stereo unspecified) | -3.73%
Cc1cccc(C(C)(C)CNC(=O)CN(C)c2cnccn2)c1 | 1.79%
COc1ccc(-n2cccn2)c(CN2CCC3(CCCN(C)C3=O)C2)c1 (stereo unspecified) | 10.2%

Structure (SMILES) | cytotoxicity at 10 µM
CC(=O)N1[C@H](CN(C)C)C[C@@H]2CN(C(=O)c3cccc(F)c3)CC[C@@H]21 | 5.85%
O=c1cc(N2CCCC2)cnn1CC(F)F | 6.93%
Cc1nc(C2CCCN(C(=O)c3cccc4c3OCO4)C2)no1 (stereo unspecified) | 3.39%
CSCC(=O)N(C)Cc1ccccc1 | -2.34%
O=C(Cn1cccn1)N1CCC(c2nnc(C(F)(F)F)o2)CC1 | -10.8%
O=S(=O)(c1cccs1)N1Cc2nc(CN3CCCC3)oc2C1 | -118%
CCn1nc(C)c(CN2CCCC(c3ccc(C(=O)O)cc3)C2)c1C (stereo unspecified) | -8.56%
CC(=O)N[C@@H]1CN(S(=O)(=O)c2ccc(Cl)cc2)C[C@H]1O | 7.03%
Cc1noc([C@]23COC[C@H]2CN(C(=O)N2CCCC2)C3)n1 | -103%
Cc1cnc(N2CCC3(CCN(CC4CCCC4)C3=O)CC2)nc1 | -6.54%
Cc1cc(NCc2ccc(CS(N)(=O)=O)cc2)nc(C)n1 | -7.2%
Brc1ccc(CNCc2nnc3n2CCC3)s1 | -4.2%
CN(C)S(=O)(=O)c1ccc(CN2CCC(c3ccccc3)C2)o1 (stereo unspecified) | 17.5%
CCOCCCNC(=O)Cc1cccc(F)c1 | 12.1%
CSCCc1ccc(NC(=O)NC(C)Cn2cncn2)cc1 (stereo unspecified) | 2.56%
CN(C)C(=O)NC1COC2(CCN(C(=O)c3ccc(Cl)cc3)CC2)C1 (stereo unspecified) | 0.994%
CN(C)C(=O)c1cnc2n1CCN(Cc1ccncc1)C2 | -69.4%
CCn1cc(CN(C)S(=O)(=O)c2cc(Cl)ccc2Cl)cn1 | 8.6%
O=C(C1CCCO1)N1CCCn2c(nnc2Cn2cccc2)C1 (stereo unspecified) | 16.4%
CNC(=O)c1cnc(/C=C/c2ccc(OC)c(O)c2)s1 | -11.1%
Cc1cccc(CN2CCCC2c2cncc(Nc3nncs3)n2)c1 (stereo unspecified) | -3.47%
c1ccc(CN2CCc3c(COCC4CC4)cncc3C2)nc1 | 2.41%
CCCc1n[nH]c(C2CN(C(=O)CCn3cc(C)cn3)CCO2)n1 (stereo unspecified) | 10.3%

Structure (SMILES) | cytotoxicity at 10 µM
CN(C)S(=O)(=O)N1CCN(C(=O)c2ccc3ccn(C)c3c2)CC1 | -7.56%
Cc1nc(CN2CCC3(C2)CN(Cc2ccco2)C3)cs1 | -106%
Cc1nc(CN2CCCC(CCc3ccccc3F)C2)c[nH]1 (stereo unspecified) | -6.55%
COC(=O)CNC(=O)C12CCC(=O)N1c1cc(Cl)ccc1S2 (stereo unspecified) | -0.748%
Cc1noc(C)c1C(=O)N1CCCC1c1c(C)nn(C)c1C (stereo unspecified) | -5.68%
O=C1CC(NS(=O)(=O)N2CCOCC2)CN1Cc1ccccc1 (stereo unspecified) | 4.19%
OC(CN1CCN(Cc2cc(F)cc(F)c2)CC1)C1CC1 (stereo unspecified) | 11.5%
Cc1nc(CN2CCCC(NCc3csc(C(C)(C)C)n3)C2)no1 (stereo unspecified) | 0.238%
Cc1ccc(C(=O)O)cc1-c1cccc(C(C)N(C)C)c1 (stereo unspecified) | -3.17%
CC(C(=O)N1CCN(CCOc2ccccc2)CC1)n1cncn1 (stereo unspecified) | -4.88%
Cc1ncoc1C(=O)N1CC[C@@]2(C[C@H](NS(C)(=O)=O)CCO2)C1 | -73%
CCC(NC(=O)Nc1cc(F)c(OC)c(F)c1)c1noc(C)n1 (stereo unspecified) | -0.177%
COc1ccc(OC)c(CNc2nnc(C(C)(C)C)o2)c1 | -6.1%
Nc1nc2c(c3c1C(=O)NC3=O)CCCC2 | 10.2%
CCCNC(=O)c1nc2c(o1)CN(C(=O)CN(C)C)C2 | 0.0773%
CNC(=O)[C@H]1CC[C@@H]2[C@@H](CCN2c2ncccn2)O1 | 6.25%
COC(=O)CN(Cc1ccccc1C)C(=O)CCNC(=O)C(C)(C)C | 12.9%
Cc1nc(Cn2c3c(ccc2=O)CC(NC(N)=O)CC3)cs1 (stereo unspecified) | 9.79%
O=C(CSc1nncs1)N1CCN(Cc2ccc(Cl)s2)CC1 | -4.14%
CCC(=O)N1CCc2[nH]cnc2C12CCN(CC1CCOC1)CC2 (stereo unspecified) | -0.264%
CC(CO)NC(=O)Nc1ccc(COC2CCCC2)cc1 (stereo unspecified) | -7.41%
CCN(Cc1noc(C)n1)C(=O)CCn1c(C)cc2ccccc21 | -3.97%
Cn1cc(C2(C)CN(c3ncccc3C#N)CCO2)cn1 (stereo unspecified) | 4.48%

Structure (SMILES) | cytotoxicity at 10 µM
Cc1cnn(CCNCC(=O)N2CCN(c3ccccn3)CC2)c1 | 1.22%
OCCC1(NCc2ccc(-n3cccn3)cc2)CCOCC1 | -146%
CCOC(=O)CNC(=O)NCc1cc(C)n(-c2ccccc2OC)c1C | 13.3%
Cc1noc(C)c1CN1C[C@H]2CC[C@@H](C1)N(Cc1cc(F)cc(F)c1)C2 | -11.9%
COCCC(=O)N1CCC2(COCc3c(C)nc(NCC4CC4)nc32)C1 (stereo unspecified) | 2.19%
O=C(CCCN1CCCCC1)N1CCC(c2nnc[nH]2)CC1 | -7.92%
CC(NC(=O)N1CCC(CO)CC1)c1csc2ccccc12 (stereo unspecified) | -5.4%
N#Cc1cccc(OCC(=O)N(Cc2ccncc2)C2CC2)c1 | -44.2%
CS(=O)(=O)NCCN1CCCC1c1ccc(Cl)cc1 (stereo unspecified) | 3.6%
O=C(NC1CC1)N1CCc2ncc(CN3CCOCC3)n2CC1 | -76.5%
CN1C(=O)CC2(CCN(S(=O)(=O)N(C)C)CC2)c2ccccc21 | 0.688%
Cc1ccc2cc(CNCCCN3CCOCC3)c(=O)[nH]c2c1 | -0.336%
O=C(CC1CCCC1)N1CCn2cc(Cn3cccn3)nc2C1 | -75.4%
Cc1ccn2cc(C(=O)N3CCCC(Cn4cc(CO)nn4)C3)nc2c1 (stereo unspecified) | 2.41%
CN(C)S(=O)(=O)N1CCC(Oc2ccc(C#N)cc2)CC1 | 3.96%
Cc1ccc(-n2nnnc2C2(NCc3ccco3)CCCC2)cc1 | 7.55%
CN(C)C[C@H]1OC[C@@H]2CCN(S(=O)(=O)c3cccs3)C[C@@H]21 | 3.04%
CN1CCCC(c2cccc(-c3cccc(F)c3)n2)C1 (stereo unspecified) | -2.4%
CNS(=O)(=O)CC1CCCN1C(=O)c1cccc(Cl)c1 (stereo unspecified) | -1.5%
